The source of these data is ChEMBL document CHEMBL1139318, “Tyrosinase inhibitory effects of 1,3-diphenylpropanes from Broussonetia kazinoki” (Bioorg Med Chem, 2009).

Assay [1] concerns the target T1, Tyrosinase (Agaricus bisporus, UniProt O42713).
T1 sequence (O42713 whole entry): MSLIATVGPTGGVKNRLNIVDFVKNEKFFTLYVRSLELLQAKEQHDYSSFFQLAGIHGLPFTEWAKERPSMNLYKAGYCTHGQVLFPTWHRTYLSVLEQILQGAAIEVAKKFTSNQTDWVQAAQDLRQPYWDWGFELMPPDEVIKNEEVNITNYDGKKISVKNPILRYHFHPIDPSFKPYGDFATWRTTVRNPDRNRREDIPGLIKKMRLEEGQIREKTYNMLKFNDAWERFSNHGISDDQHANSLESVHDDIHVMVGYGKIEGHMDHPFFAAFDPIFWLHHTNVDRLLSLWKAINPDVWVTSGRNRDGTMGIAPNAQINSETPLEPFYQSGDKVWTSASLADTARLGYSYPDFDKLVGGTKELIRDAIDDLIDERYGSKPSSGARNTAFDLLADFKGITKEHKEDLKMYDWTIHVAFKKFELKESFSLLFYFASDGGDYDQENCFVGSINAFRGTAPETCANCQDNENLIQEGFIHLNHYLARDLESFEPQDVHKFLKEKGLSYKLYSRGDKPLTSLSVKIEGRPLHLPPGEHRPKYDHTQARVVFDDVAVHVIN
The assay can be described thus: Inhibition of monophenolase activity of mushroom tyrosinase using as L-tyrosine substrate. The method in brief: (§1)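 Mushroom tyrosinase (144 units) was added to 0.25 M phosphate buffer (pH 6.8) with substrate: L-tyrosine for monophenolase or L-DOPA for diphenolase. Substrate was added as 200 µL of a 2.7 mM L-tyrosine or 5.4 mM L-DOPA stock. Samples were 10 mM EtOH stocks. Dopachrome formation was read at 475 nm at 30 °C. Runs were triplicate, and IC50 came from a logistic curve fit.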

Assay [2] deals with T1, Tyrosinase. The assay can be described thus: Inhibition of monophenolase activity of mushroom tyrosinase using as L-tyrosine substrate by Lineweaver-Burke plot based kinetic assay.
Assay [3] has as its target T1, Tyrosinase. Description: Inhibition of diphenolase activity of mushroom tyrosinase using as L-DOPA substrate. The method in brief:
as §1

The target in assay [4] is T1, Tyrosinase. The assay can be described thus: Inhibition of diphenolase activity of mushroom tyrosinase using as L-DOPA substrate by Lineweaver-Burke plot based kinetic assay. The method in brief: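 Diphenolase kinetics used 0.25 M phosphate buffer (pH 6.8) at 30 °C, reading dopachrome at 475 nm. L-DOPA concentration was varied at several fixed inhibitor concentrations. Reciprocal velocity was plotted against 1/[L-DOPA] (Lineweaver–Burk), and inhibition type and Ki were read from the line pattern.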

The target in assay [5] is T1, Tyrosinase. Description: Inhibition of mushroom tyrosinase by kinetic based assay. Conditions: read-out: Ki(app). The method in brief:
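Time-dependent assay with L-tyrosine substrate in 0.25 M phosphate buffer (pH 6.8) at 30 °C. Activity was monitored continuously for 15 min, giving 20 points at 30 s intervals, at several inhibitor concentrations and fixed substrate. kobs came from the slow-binding equation or from ln(residual activity) versus preincubation time. k3, k4 and Kiapp came from kobs versus [I] by the Morrison–Walsh method, using nonlinear regression.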

With `C=CC(C)(C)c1cc(CCCc2cc(O)c(O)c(CC=C(C)C)c2CC=C(C)C)c(O)cc1O` [KAZINOL C], the IC50 amounted to 15.5 µM on Tyrosinase [1] and 22.8 µM against Tyrosinase [3]. The results for the Ki on Tyrosinase [2] and at Tyrosinase [4] were 10.8 µM and 11.2 µM, respectively.

Regarding `C=CC(C)(C)c1cc(CCCc2cc(O)c3c(c2CC=C(C)C)CC(C(C)(C)O)O3)c(O)cc1O` (stereo not drawn) [KAZINOL T], the figures for the IC50 against Tyrosinase [1] and at Tyrosinase [3] were 103 µM and over 200 µM, respectively.

As to `C=CC(C)(C)c1cc(CCCc2cc(O)c3c(c2CC=C(C)C)CCC(C)(C)O3)c(O)cc1O` [KAZINOL D], the IC50 is 165 µM against Tyrosinase [1] and over 200 µM on Tyrosinase [3].

In the case of `CC(C)=CCc1cc(CCCc2ccc(O)cc2O)ccc1O` [BROUSSONIN C], the Ki at Tyrosinase [5] stood at 48.5 nM; on Tyrosinase [2] it was 0.23 µM; on Tyrosinase [4] it was 0.29 µM. Also, the IC50 at Tyrosinase [1] came out at 0.43 µM; against Tyrosinase [3], 0.57 µM.

Regarding `CC(C)=CCc1c(CCCc2ccc(O)cc2O)cc(O)c(O)c1CC=C(C)C` [KAZINOL F], the results for the Ki at Tyrosinase [5], at Tyrosinase [2] and on Tyrosinase [4] were 181 nM, 0.41 µM and 0.77 µM, respectively. Besides, the IC50 amounted to 0.96 µM against Tyrosinase [1] and 1.7 µM against Tyrosinase [3].

Regarding `C=CC(C)(C)c1cc(CCCc2cc(O)c(O)c(CC3OC3(C)C)c2CC=C(C)C)c(O)cc1O` (stereo not drawn) [KAZINOL S], the Ki amounted to 870 nM on Tyrosinase [5], 9.12 µM on Tyrosinase [2] and 15.6 µM on Tyrosinase [4]. The figures for the IC50 at Tyrosinase [1] and on Tyrosinase [3] were 17.9 µM and 26.9 µM, respectively.
